According to ChEMBL document CHEMBL3351709, “Limonoids from the seeds of Swietenia macrophylla with inhibitory activity against dengue virus 2” (J Nat Prod, 2014):
pEC50: −log10 of the molar value.

How the values were obtained:
[1] = Selectivity index, ratio of CC50 against human HuH7 cells to EC50 against dengue virus 2; format: toxicity, cell-based, Huh-7; settings: read-out: Ratio CC50/EC50
dengue virus type 2 = experiment: Antiviral activity against dengue virus 2 infected in human HuH7 cells after 72 hrs by Western blot and ECL detection based assay; format: functional, organism-based; settings: Huh-7, 72 h
Method in brief: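 Huh-7 cells (ATCC) in DMEM with 10% FBS, 1% nonessential amino acids and 1% antibiotic-antimycotic, 37 °C, 5% CO2. Seeded at 5 × 10^4 cells/mL/well for 12–16 h, then infected with DENV-2 strain 16681 at MOI 0.2 for 2 h at 37 °C. Washed with PBS and refed with compound in DMEM–10% FBS. At 72 h p.i., NS2B Western blot with GAPDH loading control and ECL detection. Ribavirin as reference.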

[2] = Cytotoxicity against human HuH7 cells after 72 hrs by MTS assay; format: cell-based, Huh-7

Row | Compound | selectivity ratio [1] | pEC50 (dengue virus type 2) | CC50 at 72 h [2]
1 | NC(=O)c1ncn([C@@H]2O[C@H](CO)[C@@H](O)[C@H]2O)n1 [RIBAVIRIN] | 4.47 | 4.90 | 
2 | CC[C@H](C)C(=O)O[C@@H]1[C@@H]2C(=O)[C@](C)(C3CC[C@]4(C)[C@@H](CC(=O)O[C@H]4c4ccoc4)[C@]34O[C@H]24)[C@@H]([C@@H](O)C(=O)OC)C1(C)C (some centres undefined) | > 27.7 | 5.14 | > 200 µM
3 | CC1(C)C(=O)C=C[C@]2(C)[C@H]3CC[C@@]4(C)[C@H](c5ccoc5)OC(=O)[C@H]5O[C@]54[C@]3(C)[C@H](O)C[C@@H]12 [DEACETYLGEDUNIN] | 8.4 | 4.90 | 105 µM
4 | C=C1[C@@H]2CC[C@@]3(C)[C@H](c4ccoc4)OC(=O)C[C@]13O[C@H]1CC(=O)C(C)(C)[C@H](CC(=O)OC)[C@]12C [METHYLANGOLENSATE] | 27 | 5.37 | 116 µM
5 | C/C=C(\C)C(=O)O[C@@H]1[C@H]2C=C3[C@@H]4CC(=O)O[C@@H](c5ccoc5)[C@]4(C)CC[C@@H]3[C@@](C)(C2=O)[C@@H]([C@@H](OC(C)=O)C(=O)OC)C1(C)C | 13.2 | 5.20 | 83 µM
